High-throughput results deposited in PubChem by several laboratories.
HCV NS3 hel inh: inhibitors of HCV NS3 helicase, primary screen, biochemical, Cy5 molecular beacon fluorescence. Hepatitis C virus NS3 helicase. NS3 helicase DNA unwinding. inhibition, % at 10.9 µM. 0.56% of 290,000 active. AID 1800, 2009;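 active means inhibition above the mean of all tested compounds plus 3 SD, set per campaign, cut at about 35% in these data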;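 further: 0% = DMSO wells and 100% = thioflavine S control wells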
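System: NS3 helicase fragment of HCV / Schedule: 1 h at 25 °C / Control set: DMSO alone as 0% and 110 µM thioflavine S as 100% / Reagent: Cy5/quencher beacon DNA duplex and ATP to start / Technique: Cy5 fluorescence / Replication: singlicate / Evaluation: % inhibition of end-to-start signal ratio versus controls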
HSF1 activator: HSF-1 activators, primary screen, NIH3T3-HGL cells, MG132 stress, luminescence, single point. 1.7% of 300,000 active. activation, % at 9 µM. NIH3T3-HGL HSF-1 luciferase reporter, 8 h; 100% = twice DMSO control signal;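 active means mean replicate activation of at least 50% with a set share of replicates each reaching 50%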;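 further: 0% = median of the neutral control wells and 100% = twice that signal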
HSF1 inhib: HSF1 inhibitors in luciferase reporter cells, primary screen, cell-based, NIH3T3, luminescence; NIH3T3-HGL HSE-luciferase, MG132-induced, luminescence 8 h; stronger effect = lower value; 0.77% of 300,000 active; activity change, negative = inhibition, % at 7.5 µM (by protocol);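 active means more than half of replicate wells show activity change below -50%, luminescence cut by over half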;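 further: luciferase reports HSF-1 transcriptional activity via heat shock element; 0% = median of DMSO wells and -100% = zero luminescence signal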
HSP90 refold inh: HSP90 inhibitors, primary screen, cell lysate, luminescence; Rabbit reticulocyte lysate, luciferase refolding luminescence, 3 h; inhibition, % at 5.6 µM; 0.91% of 290,000 active; AID 1789, 2009;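 active means inhibition above the screen-wide mean plus 3 SD, computed separately per campaign, cut at about 16% in these data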;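 further: 0% = DMSO wells and 100% = 60 µM geldanamycin wells; inhibitors lower the luminescence because luciferase stays unfolded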
Lipid droplet: inhibitors of hepatocyte lipid droplet formation, primary screen, imaging, high-throughput imaging, BODIPY stain; AML12 mouse hepatocytes, oleate lipid droplets; inhibition, % at 6.5 µM; 0.4% of 240,000 active;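 active means lipid droplet intensity inhibited by at least 50%, with more than 500 cells counted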
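material = mouse AML12 hepatocyte cell line, fixed after treatment | also added = 100 µM oleic acid challenge | doses = compound at 6.5 µM only | schedule = overnight exposure | technique = Image-based BODIPY and DAPI two-channel analysis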
NS3 hel confirm: HCV NS3 helicase inhibitors, retest, confirmation, biochemical, Cy5 molecular beacon fluorescence, triplicate; 31% of 1,600 active; shares compounds with HCV NS3 hel inh; NS3 helicase DNA unwinding; inhibition, % at 10.9 µM;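 active means inhibition above the mean of all tested compounds plus 3 SD, cutoff set per campaign, cut at about 36% in these data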
DNA FID counter: compounds displacing fluorescent DNA intercalator, artefact control for HCV NS3 helicase inhibitor project, biochemical, FID fluorescence, triplicate; 4% of 1,600 active; inhibition, % at 7.9 µM; shares compounds with HCV NS3 hel inh; DNA fluorescent intercalator displacement; AID 1945, 2009; in the data active means inhibition above about 37%;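 further: 0% = vehicle and 100% = reference compound; higher means more displacement of ethidium bromide from the DNA hairpin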
DNA FID DR: compounds displacing fluorescent intercalator from DNA, dose response, counter-screen for HCV NS3 helicase inhibitor project, biochemical, fluorescence; shares compounds with HCV NS3 hel inh; fluorescent intercalator displacement from DNA; IC50, µM; 120 tested, under 10 active; AID 2172, 2009; call rule not given here
Active calls of the source: *; · = no result given. Shown are actives, neighbours in structure and some others; about 3.8% of the full set was active somewhere.

SMILES | HCV NS3 hel inh | HSF1 activator | HSF1 inhib | HSP90 refold inh | Lipid droplet | NS3 hel confirm | DNA FID counter | others
CC(C)(C)S(=O)(=O)c1ccccc1C(=O)O | 3 | -8 | -2 | -3 | · | · | ·
COc1ccc(C2CC3CC(c4ccccc4)N2O3)cc1 (centres undefined) | -2 | 17 | 4 | 0 | · | · | ·
O=C(CCCNC(=O)c1ccc(Cl)cc1)Nc1ncccc1O | -2 | -10 | -6 | -4 | -6 | · | ·
Fc1ccc2c(c1)[C@H]1OCC[C@H]1[C@@H](c1ccco1)N2 | -3 | -3 | 2 | -3 | -17 | · | ·
Cc1[nH]c2ccccc2c1C(=O)CSc1ccccc1 | -10 | 26 | 18 | -6 | -34 | · | ·
COc1ccccc1C1C2=C(CCCC2=O)N(CC(=O)O)C2=C1C(=O)CCC2 | 41* | 11 | -5 | 4 | -3 | -10 | 14
C[C@H](NC(=O)c1ccccc1Cl)C(=O)OCc1cn2cc(Cl)ccc2n1 | · | 0 | -2 | · | · | · | ·
S=C(NCCCNC(=S)Nc1ccccc1)Nc1ccccc1 | 0 | -11 | -2 | 3 | 15 | · | ·
COc1ccccc1-c1nnc(NC(=O)c2ccc(S(=O)(=O)N3CCCC3)cc2)o1 | 53* | 0 | -5 | 5 | -6 | 1 | -19
O=C(Nc1ccc2nccnc2c1)Nc1ccccc1Cl | 17 | 25 | 8 | 6 | 2 | · | ·
CCOc1cccc(-c2c(C(=O)N/N=C/c3ccc(C)s3)nnn2-c2nonc2N)c1 | -6 | 4 | 4 | 0 | 9 | · | ·
O=C(NC1CCCCC1)C1(S(=O)(=O)c2ccc(Cl)cc2)CC1 | -3 | 1 | 0 | -3 | · | · | ·
Cc1ccc(C)n1N1C(=O)/C(=C\c2ccc(Cl)cc2)SC1=S | 43* | 1 | 1 | 1 | · | -6 | 8
COc1ccc(C(=O)O)cc1NC(=S)NC(=O)/C=C/c1ccc(C(C)C)cc1 | 43* | 6 | 8 | -5 | 6 | 58* | 16
COC(=O)[C@H](CCSC)NC(=O)Nc1ccc(S(N)(=O)=O)cc1 | -8 | 13 | 2 | 1 | 8 | · | ·
CC(C)(C)NS(=O)(=O)c1ccc(/C=C/C(=O)O)cc1 | -13 | 0 | -8 | -2 | 3 | · | ·
COc1cc2c(cc1OC)CN(c1nc(-c3cccnc3)nc3ccccc13)CC2 | -13 | 7 | 0 | -7 | -1 | · | ·
O=C(O)C1Nc2ccc(Br)cc2C2C=CCC12 (centres undefined) | 43* | 27 | 3 | -1 | -4 | 88* | -4
COc1ccc(CC(=O)NNC(=O)c2c(-c3ccccc3Cl)noc2C)cc1OC | -2 | -17 | -12 | -5 | -6 | · | ·
O=[N+]([O-])c1nn(-c2ccc3c(c2)OCCO3)n(O)c1=NCCC1=CCCCC1 | 0 | -7 | -6 | 14 | 21 | · | ·
Cn1cccc1Cc1nnc(SCC(=O)Nc2cccc(F)c2)n1CCc1ccccc1 | 42* | 24 | 5 | 1 | 3 | -6 | -27
Cc1c2ccccc2nc2c(F)c(NCCO)c(F)c(F)c12 | 39* | 9 | 0 | 1 | 8 | -16 | 8
Cc1ccc(-c2nc(=S)c3c(n2Cc2ccco2)CCCC3)cc1 | 41* | · | · | 7 | -42 | 18 | -2
Fc1nc(F)c(F)c(NCCCNc2c(F)c(F)nc(F)c2F)c1F | 52* | -5 | 2 | -6 | -13 | -8 | 16
CC(C)C1Nc2c(O)cc(Cl)c([N+](=O)[O-])c2C2C=CCC21 (centres undefined) | 37* | 12 | -2 | -3 | -23 | 58* | 11
SMILES | HCV NS3 hel inh | HSF1 activator | HSF1 inhib | HSP90 refold inh | Lipid droplet | NS3 hel confirm | DNA FID counter | others
CCOc1ccc(N(CC(=O)NCc2ccccc2Cl)S(=O)(=O)c2c(C)noc2C)cc1 | 40* | 29 | 18 | 10 | 10 | -7 | -25
COc1ccc(/C=C/c2nc3ccccc3c(=O)n2-c2cccc(C(=O)O)c2)cc1 | 41* | -56 | -41 | 0 | -5 | 6 | -39
Cc1cc(NC(=O)CC(C)C)c(=O)n(Cc2cccc(F)c2)c1 | 39* | -14 | -10 | 11 | 1 | -11 | 2
CC(C)C1=CC(=Nc2ccc(S(N)(=O)=O)cc2)C=C(C(C)C)C1=O | -10 | -16 | -3 | -4 | 17 | · | ·
COc1ccc([N+](=O)[O-])cc1NCc1cccc([N+](=O)[O-])c1 | 41* | 18 | 16 | -1 | 30 | -6 | 23
O=[N+]([O-])c1ccc(N2N=C(c3ccco3)CC2c2ccccc2)cc1 (centres undefined) | 38* | 43 | 31 | 4 | · | 18 | 26
O=c1ccc2c(-c3ccccc3)c3ccc(O)cc3oc-2c1 | 73* | 3 | -7 | 1 | · | 68* | -11 | DNA FID DR=>79
COc1cc(C=O)ccc1OCCCOc1ccccc1[N+](=O)[O-] | -17 | 23 | 24 | -4 | -10 | · | ·
COc1cc(OC)cc(C(=O)NCC(=O)OCc2cc(=O)oc3cc(OC)ccc23)c1 | 11 | 13 | 0 | -3 | -8 | · | ·
Cc1nnc(N/N=C/C(C)c2ccccc2)[nH]c1=O (centres undefined) | -1 | 1 | -3 | 1 | 7 | · | ·
CCOC(=O)c1c(C(F)(F)F)cc(-c2ccc(F)cc2)nc1C | 3 | -21 | 6 | -1 | 2 | · | ·
CC(Oc1ccccc1)C(=O)N1CCC2(CC1)CC(=O)c1ccccc1O2 (centres undefined) | · | -1 | 0 | · | · | · | ·
O=C(C[C@H]1C(=O)N(C2CCCCC2)C[C@@H]1Cc1ccccc1)Nc1ccccc1 | 37* | 8 | 3 | 1 | · | -16 | -28
COc1ccc(CCNC(=O)c2ccc3nc(-c4ccco4)c(-c4ccco4)nc3c2)cc1OC | 52* | · | · | 4 | · | 41* | -8
Cc1oc2c(CN3CCCCC3)c(O)ccc2c(=O)c1-c1ccc(Cl)cc1 | 3 | 2 | -7 | -1 | 4 | · | ·
